Test results as given in ChEMBL document CHEMBL1131062, “Synthesis and pharmacological characterization of O-alkynyloximes of tropinone and N-methylpiperidinone as muscarinic agonists” (J Med Chem, 1998).
Values joined by “and” are separate entries in the source; they are usually repeats but may differ in a detail not shown here. Identical values can stand only once.

target: T1, Muscarinic acetylcholine receptor M2 (Rattus norvegicus, UniProt P10980); test: Binding affinity to Muscarinic acetylcholine receptor M2 by measuring its ability to displace [3H]N-methylscopolamine binding in rat heart; details: not given
T1 sequence (P10980 whole entry): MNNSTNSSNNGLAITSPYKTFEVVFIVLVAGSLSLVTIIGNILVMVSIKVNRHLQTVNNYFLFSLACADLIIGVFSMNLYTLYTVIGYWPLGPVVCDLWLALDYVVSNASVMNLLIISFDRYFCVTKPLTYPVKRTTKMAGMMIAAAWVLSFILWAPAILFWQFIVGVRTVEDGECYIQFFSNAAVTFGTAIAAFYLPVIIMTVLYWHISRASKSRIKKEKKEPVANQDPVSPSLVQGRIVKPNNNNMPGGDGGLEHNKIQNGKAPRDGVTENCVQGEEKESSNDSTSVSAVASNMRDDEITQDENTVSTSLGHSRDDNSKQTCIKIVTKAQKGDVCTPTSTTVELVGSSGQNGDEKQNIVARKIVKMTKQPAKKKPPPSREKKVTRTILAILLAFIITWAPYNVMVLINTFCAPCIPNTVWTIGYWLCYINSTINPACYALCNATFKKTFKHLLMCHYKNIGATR
Method in brief: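 Rat heart ventricle membranes, homogenized in sucrose/TRIS and washed in Na+/Mg2+ HEPES buffer pH 7.4. Nonspecific binding defined with 1 μM (±)-QNB. Bound ligand separated by centrifugation and counted by scintillation. Triplicate determinations. Ki derived from IC50 by Cheng–Prusoff.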

SMILES	Ki
CCC#CCON=C1CCN(C)CC1	15.8 µM
C#CCON=C1CC2CCC(C1)N2C	6.31 µM and 25.1 µM
CON=C1CCN(C)CC1	39.8 µM
C#CCC(C)ON=C1CC2CCC(C1)N2C (configuration not stated)	1.58 µM
O=C1CCCN1CC#CCN1CCCC1 [OXOTREMORINE]	0.2 µM
C#CCCCON=C1CC2CCC(C1)N2C	6.31 µM
CON=C1CC2CCC(C1)N2C	126 µM
C#CC(CC)ON=C1CC2CCC(C1)N2C (configuration not stated)	6.31 µM
CN1CCC(=NO)CC1	398 µM
CC#CCCON=C1CCN(C)CC1	15.8 µM
CC#CCCON=C1CC2CCC(C1)N2C	3.16 µM
C#CCCON=C1CC2CCC(C1)N2C	31.6 µM
C#CC(C)ON=C1CC2CCC(C1)N2C (configuration not stated)	6.31 µM
CN1C2CCC1CC(=NO)C2	39.8 µM
CCC#CCON=C1CC2CCC(C1)N2C	12.6 µM
C#CCON=C1CCN(C)CC1	25.1 µM
C[N+](C)(C)CC#CCOC(=O)Nc1cccc(Cl)c1	6.31 µM
C#CCCCON=C1CCN(C)CC1	10 µM
CC#CCON=C1CC2CCC(C1)N2C	12.6 µM
CC#CCON=C1CCN(C)CC1	7.94 µM
C#CCCON=C1CCN(C)CC1	10 µM
C#CC(CC)ON=C1CCN(C)CC1 (configuration not stated)	10 µM
C#CC(C)ON=C1CCN(C)CC1 (configuration not stated)	12.6 µM
C#CCC(C)ON=C1CCN(C)CC1 (configuration not stated)	10 µM

target: Muscarinic receptor M1 and M2 (Rattus norvegicus) (UniProt P08482+P10980); test: Inhibitory selectivity for Muscarinic receptors M2 and M1; assay type: protein assay; details: not given
Method in brief: (§1)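 Ratios of Ki values from rat tissue displacement binding. M1 used cerebral cortex with 0.5 nM [3H]pirenzepine. M2 used heart ventricle and M3 used submandibulary gland, both with 0.3 nM [3H]-N-methylscopolamine. All incubations ran 45 min at 30 °C with test compound at 10 nM–10 mM. Ki obtained by Cheng–Prusoff. Three independent experiments.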

Muscarinic receptor M1 and M2 (Rattus norvegicus), sequence (P08482 whole entry, looked up, one chain of several): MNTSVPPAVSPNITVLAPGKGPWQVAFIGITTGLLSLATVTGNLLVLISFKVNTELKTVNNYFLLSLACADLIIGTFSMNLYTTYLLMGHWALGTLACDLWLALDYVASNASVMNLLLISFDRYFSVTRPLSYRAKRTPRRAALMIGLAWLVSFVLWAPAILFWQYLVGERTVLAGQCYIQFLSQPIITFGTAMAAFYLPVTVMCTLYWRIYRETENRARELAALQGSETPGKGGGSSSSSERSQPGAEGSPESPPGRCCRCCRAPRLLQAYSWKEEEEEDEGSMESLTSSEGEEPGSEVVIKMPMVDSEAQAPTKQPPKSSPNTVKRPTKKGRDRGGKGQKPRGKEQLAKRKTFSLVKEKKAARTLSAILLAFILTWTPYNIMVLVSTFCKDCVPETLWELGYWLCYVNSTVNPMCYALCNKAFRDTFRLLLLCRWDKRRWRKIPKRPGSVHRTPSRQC

SMILES	Selectivity ratio
CCC#CCON=C1CCN(C)CC1	4
C#CCON=C1CC2CCC(C1)N2C	4.2
CON=C1CCN(C)CC1	0.74
C#CCC(C)ON=C1CC2CCC(C1)N2C (configuration not stated)	16
O=C1CCCN1CC#CCN1CCCC1 [OXOTREMORINE]	0.32
C#CCCCON=C1CC2CCC(C1)N2C	12
CON=C1CC2CCC(C1)N2C	0.14
C#CC(CC)ON=C1CC2CCC(C1)N2C (configuration not stated)	20
CN1CCC(=NO)CC1	0.9
CC#CCCON=C1CCN(C)CC1	7.5
CC#CCCON=C1CC2CCC(C1)N2C	4.5
C#CCCON=C1CC2CCC(C1)N2C	19
C#CC(C)ON=C1CC2CCC(C1)N2C (configuration not stated)	4.5
CN1C2CCC1CC(=NO)C2	0.74
CCC#CCON=C1CC2CCC(C1)N2C	2.4
C#CCON=C1CCN(C)CC1	0.59
C[N+](C)(C)CC#CCOC(=O)Nc1cccc(Cl)c1	1.4
C#CCCCON=C1CCN(C)CC1	1.1
CC#CCON=C1CC2CCC(C1)N2C	24
CC#CCON=C1CCN(C)CC1	2
C#CCCON=C1CCN(C)CC1	6.2
C#CC(CC)ON=C1CCN(C)CC1 (configuration not stated)	1.8
C#CC(C)ON=C1CCN(C)CC1 (configuration not stated)	2.2
C#CCC(C)ON=C1CCN(C)CC1 (configuration not stated)	2.9

species: Rattus norvegicus; test: Concentration required to relax phenylephrine-precontracted aortic rings by 50% in endothelium intact rat aorta; assay type: functional; details: read-out: ED50 (the source's name)
Method in brief: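 Endothelium-intact rat aortic rings equilibrated 60 min at 37 °C under 95% O2/5% CO2. Endothelium confirmed by relaxation to 10^-6 M ACh. After washout, rings precontracted with 10^-7 M phenylephrine. Test compound added cumulatively (10^-6–10^-4 M) at 2-min intervals. Each ring used once. ED50 taken from percent phenylephrine response versus concentration.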

SMILES	EC50 [µM]
CCC#CCON=C1CCN(C)CC1	6.2
C#CCON=C1CC2CCC(C1)N2C	3.5
CON=C1CCN(C)CC1	13
COC(=O)C1=CCCN(C)C1 [ARECOLINE]	1.6
C#CCC(C)ON=C1CC2CCC(C1)N2C (configuration not stated)	5.4
O=C1CCCN1CC#CCN1CCCC1 [OXOTREMORINE]	0.044
C#CCCCON=C1CC2CCC(C1)N2C	5.9
CON=C1CC2CCC(C1)N2C	11
C#CC(CC)ON=C1CC2CCC(C1)N2C (configuration not stated)	5.5
CN1CCC(=NO)CC1	43
CC#CCCON=C1CCN(C)CC1	6.3
CC#CCCON=C1CC2CCC(C1)N2C	7.8
C#CCCON=C1CC2CCC(C1)N2C	5.3
C#CC(C)ON=C1CC2CCC(C1)N2C (configuration not stated)	6.9
CN1C2CCC1CC(=NO)C2	53
CCC#CCON=C1CC2CCC(C1)N2C	1.3
C#CCON=C1CCN(C)CC1	6.8
C[N+](C)(C)CC#CCOC(=O)Nc1cccc(Cl)c1	9.6
C#CCCCON=C1CCN(C)CC1	9.3
CC#CCON=C1CC2CCC(C1)N2C	3.4
CC#CCON=C1CCN(C)CC1	8.7
C#CCCON=C1CCN(C)CC1	7.4
C#CC(CC)ON=C1CCN(C)CC1 (configuration not stated)	7.6
C#CC(C)ON=C1CCN(C)CC1 (configuration not stated)	7.8
C#CCC(C)ON=C1CCN(C)CC1 (configuration not stated)	5

species: Oryctolagus cuniculus; test: Concentration required to relax phenylephrine-precontracted aortic rings by 50% in endothelium denuded rabbit aorta; details: read-out: ED50 (the source's name)

SMILES	EC50 [µM]
CCC#CCON=C1CCN(C)CC1	12
C#CCON=C1CC2CCC(C1)N2C	7.1
CON=C1CCN(C)CC1	260
C#CCC(C)ON=C1CC2CCC(C1)N2C (configuration not stated)	23
C#CCCCON=C1CC2CCC(C1)N2C	6.5
CON=C1CC2CCC(C1)N2C	11
C#CC(CC)ON=C1CC2CCC(C1)N2C (configuration not stated)	41
CN1CCC(=NO)CC1	78
CC#CCCON=C1CC2CCC(C1)N2C	9.8
C#CCCON=C1CC2CCC(C1)N2C	15
C#CC(C)ON=C1CC2CCC(C1)N2C (configuration not stated)	26
CN1C2CCC1CC(=NO)C2	320
CCC#CCON=C1CC2CCC(C1)N2C	3.5
C#CCON=C1CCN(C)CC1	11
C[N+](C)(C)CC#CCOC(=O)Nc1cccc(Cl)c1	0.35
C#CCCCON=C1CCN(C)CC1	13
CC#CCON=C1CC2CCC(C1)N2C	4.8
CC#CCON=C1CCN(C)CC1	8.7
C#CCCON=C1CCN(C)CC1	28
C#CC(CC)ON=C1CCN(C)CC1 (configuration not stated)	18
C#CC(C)ON=C1CCN(C)CC1 (configuration not stated)	41
C#CCC(C)ON=C1CCN(C)CC1 (configuration not stated)	25

target: T2, Muscarinic acetylcholine receptor M3 (Rattus norvegicus, UniProt P08483); test: Binding affinity to Muscarinic acetylcholine receptor M3 by measuring its ability to displace [3H]N-methylscopolamine binding in rat submandibulary gland; details: not given
Method in brief: (§2)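 Rat submandibulary gland membranes prepared in Na+/Mg2+ HEPES buffer pH 7.4. Incubated 45 min at 30 °C with 0.3 nM [3H]-N-methylscopolamine and test compound (10 nM–10 mM). Nonspecific binding defined with 1 μM (±)-QNB. Pellet obtained by centrifugation and counted by scintillation. Triplicate determinations. Ki derived from IC50 by Cheng–Prusoff.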

T2 sequence (P08483 whole entry): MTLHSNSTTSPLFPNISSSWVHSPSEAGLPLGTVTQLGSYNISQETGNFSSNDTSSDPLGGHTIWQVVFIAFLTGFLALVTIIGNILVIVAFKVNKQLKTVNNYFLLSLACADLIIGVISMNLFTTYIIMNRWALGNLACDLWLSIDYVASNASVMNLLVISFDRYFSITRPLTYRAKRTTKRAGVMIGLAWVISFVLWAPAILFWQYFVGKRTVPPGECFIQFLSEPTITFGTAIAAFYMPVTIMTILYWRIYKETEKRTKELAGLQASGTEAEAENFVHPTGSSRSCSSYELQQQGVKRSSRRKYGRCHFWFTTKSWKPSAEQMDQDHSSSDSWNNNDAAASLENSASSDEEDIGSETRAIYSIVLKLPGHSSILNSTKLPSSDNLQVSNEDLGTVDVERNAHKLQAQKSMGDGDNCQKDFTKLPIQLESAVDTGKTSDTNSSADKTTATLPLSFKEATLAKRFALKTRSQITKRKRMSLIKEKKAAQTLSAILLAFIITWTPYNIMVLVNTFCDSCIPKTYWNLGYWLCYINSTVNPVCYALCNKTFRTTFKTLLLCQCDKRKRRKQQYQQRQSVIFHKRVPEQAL

SMILES	Ki [µM]
CCC#CCON=C1CCN(C)CC1	20
CON=C1CCN(C)CC1	25.1
C#CCC(C)ON=C1CC2CCC(C1)N2C (configuration not stated)	3.16
O=C1CCCN1CC#CCN1CCCC1 [OXOTREMORINE]	0.398
C#CCCCON=C1CC2CCC(C1)N2C	10
CON=C1CC2CCC(C1)N2C	100
C#CC(CC)ON=C1CC2CCC(C1)N2C (configuration not stated)	6.31
CN1CCC(=NO)CC1	3160
CC#CCCON=C1CCN(C)CC1	39.8
CC#CCCON=C1CC2CCC(C1)N2C	2.51
C#CCCON=C1CC2CCC(C1)N2C	10
C#CC(C)ON=C1CC2CCC(C1)N2C (configuration not stated)	3.98
CN1C2CCC1CC(=NO)C2	794
CCC#CCON=C1CC2CCC(C1)N2C	3.16
C#CCON=C1CCN(C)CC1	20
C#CCCCON=C1CCN(C)CC1	15.8
CC#CCON=C1CC2CCC(C1)N2C	15.8
CC#CCON=C1CCN(C)CC1	126
C#CCCON=C1CCN(C)CC1	39.8
C#CC(CC)ON=C1CCN(C)CC1 (configuration not stated)	10
C#CC(C)ON=C1CCN(C)CC1 (configuration not stated)	79.4
C#CCC(C)ON=C1CCN(C)CC1 (configuration not stated)	50.1

target: T2, Muscarinic acetylcholine receptor M3; test: The compound was evaluated for its ability to inhibit [3H]NMS binding to Muscarinic acetylcholine receptor in submandibular salivary gland; assay type: tissue-based; details: not given; method in brief: as §2

SMILES	Ki [µM]
CCC#CCON=C1CC2CCC(C1)N2C	79.4
CC#CCON=C1CC2CCC(C1)N2C	20

target: Muscarinic receptor M2 and M3 (Rattus norvegicus) (UniProt P08483+P10980); test: Inhibitory selectivity for Muscarinic receptors M3 and M2; assay type: protein assay; details: not given; method in brief: as §1
Sequence (P08483 whole entry, looked up, one chain of several): as the sequence (P08483 whole entry) above

SMILES	Selectivity ratio
CCC#CCON=C1CCN(C)CC1	1.4
C#CCON=C1CC2CCC(C1)N2C	1.1
CON=C1CCN(C)CC1	0.71
C#CCC(C)ON=C1CC2CCC(C1)N2C (configuration not stated)	1.8
O=C1CCCN1CC#CCN1CCCC1 [OXOTREMORINE]	2
C#CCCCON=C1CC2CCC(C1)N2C	1.3
CON=C1CC2CCC(C1)N2C	0.74
C#CC(CC)ON=C1CC2CCC(C1)N2C (configuration not stated)	1.1
CN1CCC(=NO)CC1	8.5
CC#CCCON=C1CCN(C)CC1	0.27
CC#CCCON=C1CC2CCC(C1)N2C	0.66
C#CCCON=C1CC2CCC(C1)N2C	0.34
C#CC(C)ON=C1CC2CCC(C1)N2C (configuration not stated)	0.72
CN1C2CCC1CC(=NO)C2	18
CCC#CCON=C1CC2CCC(C1)N2C	0.23
C#CCON=C1CCN(C)CC1	0.72
C[N+](C)(C)CC#CCOC(=O)Nc1cccc(Cl)c1	0.33
C#CCCCON=C1CCN(C)CC1	1.5
CC#CCON=C1CC2CCC(C1)N2C	1.1
CC#CCON=C1CCN(C)CC1	17
C#CCCON=C1CCN(C)CC1	3.7
C#CC(CC)ON=C1CCN(C)CC1 (configuration not stated)	0.85
C#CC(C)ON=C1CCN(C)CC1 (configuration not stated)	6.3
C#CCC(C)ON=C1CCN(C)CC1 (configuration not stated)	5.4

tested on: not listed separately; test: Inhibitory selectivity for Muscarinic receptors M3 and M1; details: not given; method in brief: as §1

SMILES	Selectivity ratio
CCC#CCON=C1CCN(C)CC1	5.4
C#CCON=C1CC2CCC(C1)N2C	4.6
CON=C1CCN(C)CC1	0.51
C#CCC(C)ON=C1CC2CCC(C1)N2C (configuration not stated)	29
O=C1CCCN1CC#CCN1CCCC1 [OXOTREMORINE]	0.63
C#CCCCON=C1CC2CCC(C1)N2C	16
CON=C1CC2CCC(C1)N2C	0.1
C#CC(CC)ON=C1CC2CCC(C1)N2C (configuration not stated)	22
CN1CCC(=NO)CC1	7.6
CC#CCCON=C1CCN(C)CC1	2
CC#CCCON=C1CC2CCC(C1)N2C	3
C#CCCON=C1CC2CCC(C1)N2C	6.8
C#CC(C)ON=C1CC2CCC(C1)N2C (configuration not stated)	0.46
CN1C2CCC1CC(=NO)C2	1.4
CCC#CCON=C1CC2CCC(C1)N2C	0.56
C#CCON=C1CCN(C)CC1	0.42
C[N+](C)(C)CC#CCOC(=O)Nc1cccc(Cl)c1	0.46
C#CCCCON=C1CCN(C)CC1	1.7
CC#CCON=C1CC2CCC(C1)N2C	27
CC#CCON=C1CCN(C)CC1	35
C#CCCON=C1CCN(C)CC1	25
C#CC(CC)ON=C1CCN(C)CC1 (configuration not stated)	1.5
C#CC(C)ON=C1CCN(C)CC1 (configuration not stated)	14
C#CCC(C)ON=C1CCN(C)CC1 (configuration not stated)	15
